Results published in ChEMBL document CHEMBL3272008, “Synthesis and biological actions of 2-substituted quinolizidines” (J Med Chem, 1976).
The source made the active and inactive calls. No cut-off for these calls is given here.

Key:
Rattus norvegicus [1] = assay: Reduction in ptosis in Wistar rat at 50 mg/kg, ip after 1 to 5 hrs; format: functional, organism-based; parameters: dose 50 mg/kg
Summary of the method: (§1)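 Male Wistar rats (175–225 g) dosed ip (vehicle dilute NaH2PO4 in water). Gross behaviour observed; respiratory rate, heart rate, rectal temperature and pupil size measured. Three treated rats per dose compared with one control.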

Mus musculus [2] = assay: Depression of forced motor activity in Swiss-Webster mouse at 25 mg/kg, ip after 30 mins by rotarod test relative to control; format: functional; details: route intraperitoneal
Summary of the method: (§2)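 Mice were dosed ip with vehicle or compound dissolved in a minimum of 1.5 M NaH2PO4 and diluted with water. On the rotarod, speed was 4 rpm for 30 sec, then 6 rpm for 30 sec, then increased every 30 sec up to a maximum of 50 rpm until the fall. Each mouse had four trials, two per day on two consecutive days, spaced 4–6 hr apart. The fourth trial was run 30 min after dosing. The read-out was trial time (sec) as % of control, with significance by Student's t test (p < 0.05).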

Rattus norvegicus [3] = assay: Reduction in respiratory rate in Wistar rat at 50 mg/kg, ip; format: functional, organism-based; parameters: dose 50 mg/kg; summary of the method: as §1
Mus musculus [4] = assay: Depression of forced motor activity in Swiss-Webster mouse at 50 mg/kg, ip after 30 mins by rotarod test relative to control; format: functional; details: route intraperitoneal; summary of the method: as §2
Mus musculus [5] = assay: Depression of spontaneous motor activity in Swiss-Webster mouse at 25 mg/kg, ip by photocell cage test relative to control; format: functional; details: route intraperitoneal
Summary of the method: (§3)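 Compound was dissolved in minimal 1.5 M NaH2PO4, diluted with water and given ip. Two mice given the same dose went into each of three photocell actophotometer cages 10 min after the rotarod test started. Counts were taken over 15 min, starting 5 min after placement. A factorial design across cages cancelled differences between units. Results were given as % of control, with significance by Student's t test (p < 0.05).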

Mus musculus [6] = assay: Depression of spontaneous motor activity in Swiss-Webster mouse at 50 mg/kg, ip by photocell cage test relative to control; format: functional; details: route intraperitoneal; summary of the method: as §3
Mus musculus [7] = assay: Depression of forced motor activity in ip dosed Swiss-Webster mouse after 30 mins by rotarod test relative to control; format: functional, organism-based; summary of the method: as §2
Mus musculus [8] = assay: Depression of spontaneous motor activity in ip dosed Swiss-Webster mouse by photocell cage test relative to control; format: functional, organism-based; summary of the method: as §3
Rattus norvegicus [9] = assay: Increase in pupil size in Wistar rat at 50 mg/kg, ip; format: functional, organism-based; parameters: dose 50 mg/kg; summary of the method: as §1
Mus musculus [10] = assay: Depression of spontaneous motor activity in Swiss-Webster mouse at 100 mg/kg, ip by photocell cage test relative to control; format: functional; details: route intraperitoneal
Summary of the method: (§4)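 Spontaneous activity in three photocell cages: two mice given the same ip dose placed per cage 10 min after rotarod start; 15-min count begun 5 min after placement. Each dose run in factorial design across all three cages to offset unit sensitivity. Counts expressed as % of control; Student's t test, p < 0.05.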

Rattus norvegicus [11] = assay: Reduction in body temperature in Wistar rat at 50 mg/kg, ip relative to control; format: functional; details: route intraperitoneal; summary of the method: as §1
[12] = Acute toxicity in ip dosed Swiss-Webster mouse administered as single dose after 7 days; format: organism-based; details: in vivo
Summary of the method: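 Mice given a single ip dose at each of four dose levels; lethality followed over 7 days; LD50 with 95% confidence limits estimated by the method of Weil. Compounds dissolved in minimal 1.5 M NaH2PO4, diluted with water; haloperidol in minimal 50% (w/v) tartaric acid-water.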

Rattus norvegicus [13] = assay: Reduction in heart rate in Wistar rat at 50 mg/kg, ip; format: functional, organism-based; parameters: dose 50 mg/kg; summary of the method: as §1
Rattus norvegicus [14] = assay: Depression of motor activity in Wistar rat at 50 mg/kg, ip after 1 to 5 hrs; format: functional, organism-based; parameters: dose 50 mg/kg; summary of the method: as §1
Mus musculus [15] = assay: Depression of forced motor activity in Swiss-Webster mouse at 100 mg/kg, ip after 30 mins by rotarod test relative to control; format: functional; details: route intraperitoneal
Summary of the method: (§5)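 Rotarod in mice: rod at 4 rpm for 30 sec, 6 rpm next 30 sec, then stepped up every 30 sec (max 50 rpm) until fall. Six mice at a time, four trials (two per day, 4–6 hr apart, two consecutive days); vehicle or compound ip 30 min before fourth trial. Time on rod as % of control; Student's t test, p < 0.05.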

Mus musculus [16] = assay: Depression of forced motor activity in Swiss-Webster mouse at 12.5 mg/kg, ip after 30 mins by rotarod test relative to control; format: functional; details: route intraperitoneal; summary of the method: as §2
Mus musculus [17] = assay: Depression of spontaneous motor activity in Swiss-Webster mouse at 12.5 mg/kg, ip by photocell cage test relative to control; format: functional; details: route intraperitoneal; summary of the method: as §3
Rattus norvegicus [18] = species: Rattus norvegicus; assay: Increase in heart rate in Wistar rat; format: functional, organism-based; summary of the method: as §1
Rattus norvegicus [19] = species: Rattus norvegicus; assay: Reduction in respiration rate in Wistar rat; format: functional, organism-based; summary of the method: as §1
Mus musculus [20] = assay: Depression of forced motor activity in Swiss-Webster mouse at 10 mg/kg, ip after 30 mins by rotarod test relative to control; format: functional; details: route intraperitoneal; summary of the method: as §5
Mus musculus [21] = assay: Depression of spontaneous motor activity in Swiss-Webster mouse at 5 mg/kg, ip by photocell cage test relative to control; format: functional; details: route intraperitoneal; summary of the method: as §4
Rattus norvegicus [22] = assay: Increase in motor activity in Wistar rat at 5 to 30 mg/kg, ip; format: functional, organism-based; summary of the method: as §1
Mus musculus [23] = assay: Depression of spontaneous motor activity in Swiss-Webster mouse at 10 mg/kg, ip by photocell cage test relative to control; format: functional; details: route intraperitoneal; summary of the method: as §4
Mus musculus [24] = assay: Depression of forced motor activity in Swiss-Webster mouse at 5 mg/kg, ip after 30 mins by rotarod test relative to control; format: functional; details: route intraperitoneal; summary of the method: as §5

SMILES	Activity (Mus musculus [2]) [%]	Activity (Mus musculus [4]) [%]	Activity (Mus musculus [5]) [%]	Activity (Mus musculus [6]) [%]	Activity (Mus musculus [8])	LD50 at 168 h [12] [mg/kg]	Activity (Mus musculus [16]) [%]	Activity (Mus musculus [17]) [%]	other results
O[C@]1(c2ccc(Cl)cc2)CCN2CCCCC2C1 (some centres not stated)	71.3	26.7	19.4	18.1	Dose-dependent effect	229	–	–	Activity (Rattus norvegicus [1]): Active; Activity (Rattus norvegicus [3]): Active; Activity (Mus musculus [7]): Dose-dependent effect; Activity (Rattus norvegicus [9]): Active; Activity (Mus musculus [10]): 2.6%; T (Rattus norvegicus [11]): 1 °C; Activity (Rattus norvegicus [13]): Active; Activity (Rattus norvegicus [14]): Active; Activity (Mus musculus [15]): 9.7%
O[C@]1(c2ccc(C(F)(F)F)cc2)CCN2CCCCC2C1 (single isomer, unassigned)	100.6	31.5	39.3	17.5	Dose-dependent effect	125	115.2	90	–
O[C@]1(c2cccc(Cl)c2)CCN2CCCCC2C1 (single isomer, unassigned)	83.6	34.3	89.9	74.3	–	134	88.6	–	–
O[C@]1(c2cccc(C(F)(F)F)c2)CCN2CCCCC2C1 (single isomer, unassigned)	98.1	56.6	45.1	35.4	Dose-dependent effect	137	107.2	70.3	–
O[C@@]1(c2ccc(Cl)cc2)CCN2CCCCC2C1 (single isomer, unassigned)	87.6	–	22.5	–	–	67.5	–	–	Activity (Rattus norvegicus [18]): Active; Activity (Rattus norvegicus [19]): Active; Activity (Mus musculus [20]): 101.9%; Activity (Mus musculus [21]): 526.8%; Activity (Rattus norvegicus [22]): inactive; Activity (Mus musculus [23]): 439.6%; Activity (Mus musculus [24]): 105.9%
